UPR XBP1 act: activators of adaptive XBP1 UPR arm, primary screen, cell-based, CHO-XBP1 luciferase reporter, luminescence, uHTS | IRE1-XBP1 UPR activation; percent of tunicamycin response, DMSO as zero | activation, % at 20 µM | 330,000 compounds, 0.33% hits | AID 463104, 2010;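 active means versus positive control, 20 µM dose yields 30% or more activation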;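 further: 100% = tunicamycin at 10 µg/mL and 0% = DMSO only wells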
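Material: CHO-XBP1 cells stably carrying IRE1-XBP1-driven luciferase reporter / Amount: 1000 cells per well / Compound: 20 µM, 1% DMSO / Times: 6 h treatment, 37 °C / Detection: luciferase luminescence / Measure: % activation of reporter signal versus tunicamycin and DMSO controls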
CHOP inh: inhibitors of CHOP promoter induction, primary screen, cell-based, unfolded protein response, luciferase reporter; CHO-K1 CHOP-promoter luciferase, tunicamycin-induced, 15-18 h; inhibition, % at 10 µM; 220,000 compounds, 3.8% hits; AID 2732, 2010;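 active means compounds that reduced the stress-induced luciferase reporter signal by more than about 70% of percent inhibition, limit read from the data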;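 further: 0% = tunicamycin plus vehicle and 100% = wells without tunicamycin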
UPR CHOP act: activators of apoptotic CHOP UPR arm, primary screen, cell-based, CHO-CHOP luciferase reporter, luminescence, uHTS | UPR activation; percent of tunicamycin response over DMSO baseline | activation, % at 10 µM | 330,000 compounds, 0.34% hits | AID 449763, 2010;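 active means at 10 µM dose, activation of 40% or more, normalized to positive control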;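 further: 100% = tunicamycin at 10 µg/mL and 0% = DMSO alone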
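Test system: CHO-CHOP cells, stable luciferase reporter of PERK-eIF2a-CHOP signalling | Quantity: 500 CHO-CHOP cells per well | Buffer or medium: F12 plus 10% serum | Compound dosing: 10 µM single point, 0.5% DMSO | Schedule: 6 h compound treatment, 37 °C | Signal: Luciferase luminescence | Control set: Tunicamycin high control, DMSO low control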
A1 inh: caspase 3/7 activation in MEF A1-2A-BIM cells, primary screen, A1 inhibitor project, cell-based, luminescence, HTS | AID 2462, 2010 | 330,000 compounds, 0.066% hits | Caspase-Glo 3/7 luminescence, 3 h; percent of clofoctol response, vehicle zero | caspase activation, % (concentration not given with the values);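 active means over half of replicate activation scores above 10%, or exactly half above 10 with the replicate mean above 10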
An asterisk follows results filed as active; . = no result given. This is one part of a sample in which hits are shown more often than they occur.

SMILES	UPR XBP1 act	CHOP inh	UPR CHOP act	A1 inh
COc1ccc(C(=O)c2ccccc2)c2c(O)ccc(C(=O)c3ccccc3)c12	-3	86*	-2	1
CCN=C1SC(CC(=O)Nc2ccc(C(F)(F)F)cc2)C(=O)N1CC (configuration not stated)	-2	82*	-1	0
CCCCCCCCn1c(=O)c(C(=O)OC)c(N)c2ccccc21	0	66	5	0
COc1ccc(CCC(C)NCc2ccc(F)cc2)cc1 (configuration not stated)	-3	.	5	1
C/C(=N/NC(=O)c1ccncc1)c1ccccc1	-2	.	1	-3
CCN(CC(=O)Nc1ccc(OC)cc1)C(=O)Cc1ccc(OC)c(S(=O)(=O)N2CCOCC2)c1	-1	.	-1	2
CCCn1c(SCC(=O)NCCc2ccccc2)nnc1-c1ccccn1	0	29	-3	-1
O=C(CSc1nnc2scc(-c3ccc(Cl)cc3)n12)NCc1ccco1	0	16	-1	0
COCc1cc(C)nc(NC2CCCCC2)c1C#N	0	82*	-2	0
COc1ccc(C(C)NC(=O)C23CC4CC(CC(C4)C2)C3)cc1OC (configuration not stated)	1	.	0	0
CCc1ccc2[nH]c(=O)c(CN(Cc3ccccc3OC)Cc3nnnn3Cc3ccco3)cc2c1	0	74*	7	0
Cc1ccc(-c2nc(-c3ccccn3)no2)cc1Cl	-8	83*	-8	-13
O=C(Cn1c(COc2ccc(Cl)cc2)nc2ccccc21)NCC(F)(F)F	0	16	3	0
Cc1c(C(=O)NCc2cccnc2)oc2ccc(S(=O)(=O)N3CCC4(CC3)OCCO4)cc12	-2	2	2	0
CCOC(=O)CN(C(=O)CSc1nnc2c(n1)[nH]c1c(C)cc(C)cc12)c1ccccc1	.	82*	.	.
CCCCn1c(N)c(N(CCOC)C(=O)C2CC(=O)N(c3cccc(SC)c3)C2)c(=O)[nH]c1=O (configuration not stated)	0	.	-1	0
CC(=O)C[C@@H](O)CC(=O)[C@@H]1OC(=O)CCCCCCc2ccccc21	1	.	1	-1
CCOC(=O)c1sc(/N=C/c2ccc(O)cc2O)cc1C	5	94*	10	0
COC(=O)CSc1nc(NC(C)(C)C)nc(N(C)C)n1	3	-7	2	0
Clc1ccc(CSc2ncn(-c3ccccc3)n2)cc1	3	-18	4	1
CCOc1ccc(/C=N/NC(=O)c2[nH]c3ccc(C)cc3c2C)cc1	4	.	1	-1
CCN1C(=O)[C@H]2[C@@H](c3ccc(SC4CCCCC4)cc3)N[C@@](CC(C)C)(C(=O)OC)[C@H]2C1=O	-4	.	0	0
CCOC(=O)Cc1csc(NC(=O)c2cc3c(s2)CCCC3)n1	-2	38	0	-3
CCC(=O)Nc1nc(N)n(-c2ccccc2)n1	4	14	1	0
c1ccc(CNc2nc(-c3ccccc3)nc3ccccc23)cc1	0	.	0	0
SMILES	UPR XBP1 act	CHOP inh	UPR CHOP act	A1 inh
Cc1ccc(C)c(NC(=O)C(Sc2nc3ccc(C)cc3[nH]2)c2ccccc2)c1 (configuration not stated)	1	73*	-1	1
COc1ccc(CN2CCC(CO)(Cc3ccccc3)CC2)cc1Cn1cccn1	3	26	0	0
COc1ccc(/C=N/NC(=S)Nc2ccccc2)cc1COc1cccc(C)c1C	16	91*	14	0
Cc1nn(S(=O)(=O)c2cccs2)c(C)c1Sc1ccc([N+](=O)[O-])cc1	-1	36	2	1
O=C1c2cccc3cccc(c23)C(=O)N1c1ccc2ncccc2c1	0	89*	-2	-1
CCOC(=O)c1cnc(-n2nc(C)cc2C)nc1NC	0	-23	1	0
COc1cc(/C=C(/C#N)c2nc3ccccc3[nH]2)ccc1Oc1ncccc1[N+](=O)[O-]	21	92*	11	0
Clc1ccc(-c2nnc(-c3ccccc3)nc2-c2c[nH]c3ccccc23)cc1	-1	85*	0	0
O=C(Oc1cccc(C(=S)N2CCOCC2)c1)c1cccc([N+](=O)[O-])c1	-1	20	-1	1
COc1ccc(NC(=O)Cc2c(SC)c3ccccc3n2Cc2ccccc2)cc1	-1	74*	-1	0
O=C(Oc1cccc(Nc2ncnc3ccccc23)c1)c1ccccc1Cl	1	87*	5	0
CCOC(=O)c1c(NC(=O)CN2CCN(C(=O)c3ccco3)CC2)sc2c1CCCC2	-1	86*	1	-1
COc1ccc([N+](=O)[O-])cc1NC(=O)COC(=O)Cn1cnc2ccccc2c1=O	3	.	2	1
O=C(COC(=O)c1ccc[nH]c1=O)NCCc1ccc(Cl)cc1Cl	-4	-21	3	-1
CCN(CC)c1nc(C)c2c(c1C#N)CC(C)(C)OC2	-5	74*	1	1
Cc1ccc(C)c(N(C(=O)Cn2nnc3ccccc32)C(C(=O)NC(C)(C)C)c2ccsc2)c1 (configuration not stated)	7	71*	0	0
C=CCNc1nc(Cl)ncc1F	1	-3	1	1
Clc1ccc(OCc2nc(-c3ccncc3)no2)c(Cl)c1	4	83*	2	-1
CCOc1cc(S(=O)(=O)NC2CCCCCC2)ccc1F	-2	76*	-1	0
O=C(c1cccc(C(F)(F)F)c1)c1c[nH]c(C(=O)NCC2CCCO2)c1 (configuration not stated)	-3	8	1	-1
CCN1CCN(C(=S)Nc2ccc([N+](=O)[O-])cc2)CC1	2	-16	-1	0
Cc1ccc(S(=O)(=O)Oc2ccc(/C=C(/NC(=O)c3ccccc3)C(=O)Nc3ccccc3)cc2)cc1	-1	34	-2	0
CCOC(=O)/C=C/C(=O)Nc1cccc([N+](=O)[O-])c1	-10	48	1	0
O=C(NCc1cccnc1)C1CCN(c2ccc(S(=O)(=O)N3CCOCC3)cc2Cl)CC1	-4	-7	0	1
Oc1ccc2ccccc2c1C=Nc1ccc(N2CCOCC2)cc1	-1	78*	4	2
Cc1cc(C)nc(Nc2ncc(O)n2-c2ccc(C)c(Cl)c2)n1	1	80*	2	1
Cc1ccc(S(=O)(=O)N2CCCC(C(=O)NCc3cccnc3)C2)cc1Cl (configuration not stated)	-1	88*	0	1
CC(C)=CCc1c(O)cc2c(=O)c3ccc(O)cc3oc2c1O	18	.	6	1
COC(=O)CCN(C1CCCCC1)S(=O)(=O)c1ccc(S(=O)(=O)NC2CCCCC2)cc1	-1	75*	-3	0

From PubChem BioAssay
